This note sets out measurements from ChEMBL document CHEMBL1144932, “Design, synthesis, and biological properties of new bis(acridine-4-carboxamides) as anticancer agents” (J Med Chem, 2003).

In general, IC50 refers to the concentration that gives 50% inhibition. A low value points to inhibition by little substance.

The species named for assay [1] is Homo sapiens. As to the kind of experiment: In vitro cytotoxic activity against human colon adenocarcinoma (HT-29). Format: functional. In a few lines: (§1)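 HT29 cells were seeded at 2.5 × 10^4 cells/mL of medium and drug solutions were added. Exposure lasted 144 h. IC50 is the drug concentration inhibiting cell growth by 50%. Assays were run in triplicate.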
In assay [2] the test system is MCF7. As to the kind of experiment: Percent growth of breast MCF-7 cell line at compound concentration 10e-6 was determined. Format: functional, Homo sapiens. In a few lines: (§2)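 Cells in the NCI panel were exposed for 48 h to 10^-8, 10^-6 and 10^-4 or 10^-5 M drug. Growth is given as percent of untreated control (100%). Negative values are the percent of cells killed relative to the initial cell number.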

The test system of assay [3] is MCF7. As to the kind of experiment: Percent growth of breast MCF-7 cell line at compound concentration 10e-8 was determined. The format is functional, Homo sapiens. In a few lines:
as §2

In assay [4] the test system is MCF7. The assay can be described thus: Percent growth of breast MCF-7 cell line at compound concentration 10e-4 was determined. The format is functional, Homo sapiens. In a few lines: as §2
Assay [5] deals with HCT-116. The assay can be described thus: Percent growth of colon HCT116 cell line at compound concentration 10e-4 was determined. Format: functional, Homo sapiens. In a few lines:
as §2

Assay [6] deals with HCT-116. As to the kind of experiment: Percent growth of colon HCT116 cell line at compound concentration 10e-6 was determined. Format: functional, Homo sapiens. In a few lines: as §2
The subject of assay [7] is HCT-116. As to the kind of experiment: Percent growth of colon HCT116 cell line at compound concentration 10e-8 was determined. Format: functional, Homo sapiens. In a few lines: as §2
For assay [8], the species on record is Homo sapiens. As to the kind of experiment: In vitro cytotoxic activity against human colon adenocarcinoma (HT-29). Format: functional. In a few lines:
as §1

Assay [9] relates to NCI-H460. The assay can be described thus: Percent growth of lung-NSC NCI-H460 cell line at compound concentration 10e-4 was determined. Format: functional, Homo sapiens. In a few lines: as §2
For assay [10], the system named is NCI-H460. As to the kind of experiment: Percent growth of lung-NSC NCI-H460 cell line at compound concentration 10e-6 was determined. Format: functional, Homo sapiens. In a few lines:
as §2

In assay [11] the test system is RPMI-8226. The assay can be described thus: Percent growth of leukemia RPMI-8226 cell line at compound concentration 10e-4 was determined. The format is functional, Homo sapiens. In a few lines: as §2
Assay [12] relates to RPMI-8226. As to the kind of experiment: Percent growth of leukemia RPMI-8226 cell line at compound concentration 10e-6 was determined. The format is functional, Homo sapiens. In a few lines: as §2
Assay [13] relates to RPMI-8226. The assay can be described thus: Percent growth of leukemia RPMI-8226 cell line at compound concentration 10e-8 was determined. Format: functional, Homo sapiens. In a few lines: as §2
Assay [14] relates to NCI-H460. The assay can be described thus: Percent growth of lung-NSC NCI-H460 cell line at compound concentration 10e-8 was determined. The format is functional, Homo sapiens. In a few lines:
as §2

The test system of assay [15] is LOX IMVI. The assay can be described thus: Percent growth of melanoma LOX IMVI cell line at compound concentration 10e-4 was determined. Format: functional, Homo sapiens. In a few lines: as §2
The subject of assay [16] is LOX IMVI. The assay can be described thus: Percent growth of melanoma LOX IMVI cell line at compound concentration 10e-6 was determined. Format: functional, Homo sapiens. In a few lines: as §2
In assay [17] the test system is LOX IMVI. The assay can be described thus: Percent growth of melanoma LOX IMVI cell line at compound concentration 10e-8 was determined. Format: functional, Homo sapiens. In a few lines:
as §2

Assay [18] has as its system OVCAR-4. As to the kind of experiment: Percent growth of ovarian OVCAR-4 cell line at compound concentration 10e-4 was determined. Format: functional, Homo sapiens. In a few lines: as §2
Assay [19] concerns OVCAR-4. The assay can be described thus: Percent growth of ovarian OVCAR-4 cell line at compound concentration 10e-8 was determined. The format is functional, Homo sapiens. In a few lines: as §2
Assay [20] has as its system 786-0. The assay can be described thus: Percent growth of renal 786-0 cell line at compound concentration 10e-4 was determined. Format: functional, Homo sapiens. In a few lines: as §2
The test system of assay [21] is 786-0. The assay can be described thus: Percent growth of renal 786-0 cell line at compound concentration 10e-6 was determined. Format: functional, Homo sapiens. In a few lines:
as §2

The test system of assay [22] is 786-0. As to the kind of experiment: Percent growth of renal 786-0 cell line at compound concentration 10e-8 was determined. The format is functional, Homo sapiens. In a few lines:
as §2

Assay [23] concerns DU-145. As to the kind of experiment: Percent growth of prostate DU-145 cell line at compound concentration 10e-4 was determined. The format is functional, Homo sapiens. In a few lines: as §2
The test system of assay [24] is DU-145. The assay can be described thus: Percent growth of prostate DU-145 cell line at compound concentration 10e-6 was determined. The format is functional, Homo sapiens. In a few lines: as §2
In assay [25] the test system is DU-145. The assay can be described thus: Percent growth of prostate DU-145 cell line at compound concentration 10e-8 was determined. The format is functional, Homo sapiens. In a few lines:
as §2

Assay [26] deals with SNB-19. The assay can be described thus: Percent growth of CNS SNB-19 cell line at compound concentration 10e-4 was determined. The format is functional, Homo sapiens. In a few lines: as §2
For assay [27], the system named is SNB-19. The assay can be described thus: Percent growth of CNS SNB-19 cell line at compound concentration 10e-6 was determined. The format is functional, Homo sapiens. In a few lines: as §2
Assay [28] has as its system SNB-19. As to the kind of experiment: Percent growth of CNS SNB-19 cell line at compound concentration 10e-8 was determined. Format: functional, Homo sapiens. In a few lines:
as §2

Assay [29] deals with OVCAR-4. As to the kind of experiment: Percent growth of ovarian OVCAR-4 cell line at compound concentration 10e-6 was determined. Format: functional, Homo sapiens. In a few lines:
as §2

The molecule `COc1ccc2nc3c(C(=O)NCCN(C)C)ccc(NCCN(C)C)c3c(O)c2c1` showed an IC50 in the assay filed under Homo sapiens [1] of 500 nM.
On to `COc1ccc2nc3c(C(=O)NCCCN(C)CCCNC(=O)c4ccc(NCCN(C)C)c5c(O)c6cc(OC)ccc6nc45)ccc(NCCN(C)C)c3c(O)c2c1`, for which the Growth in the assay with MCF7 [2] is 0%; in the assay on MCF7 [3], 18%; in the assay on MCF7 [4], -85%; in the assay with HCT-116 [5], -97%; in the assay with HCT-116 [6], -23%; with HCT-116 [7], 17%. Moreover, the Growth in the assay with NCI-H460 [9] is given as -90%; in the assay with NCI-H460 [10], -10%; in the assay with RPMI-8226 [11], -44%; in the assay on RPMI-8226 [12], -36%; with RPMI-8226 [13], 4%; with NCI-H460 [14], 9%. Also, the Growth in the assay with LOX IMVI [15] is listed as -73%; in the assay on LOX IMVI [16], -2%; in the assay on LOX IMVI [17], 31%; in the assay with OVCAR-4 [18], -96%; in the assay on OVCAR-4 [19], 38%; in the assay with 786-0 [20] it was -98%. Further, the Growth in the assay with 786-0 [21] is 1%; with 786-0 [22], 28%; in the assay on DU-145 [23], -77%; in the assay on DU-145 [24], -25%; in the assay on DU-145 [25], 25%; in the assay with SNB-19 [26], -85%. In addition, the Growth in the assay with SNB-19 [27] is 3%; in the assay with SNB-19 [28], 38%; in the assay with OVCAR-4 [29], -21%. The molecule further registered an IC50 in the assay listed under Homo sapiens [8] of 2 nM.
